Scp-1 inhibitor = Scp-1 phosphatase inhibitors, primary screen, biochemical, colorimetric, uHTS | Recombinant Scp1, phosphopeptide, malachite green phosphate absorbance | inhibition, % at 20 µM | 340,000 tested, 0.88% active | AID 493091, 2011;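 active = inhibition above about 50% at 20 µM, limit read from the data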
Target sequence (Q9GZU7 76-261 limits assumed): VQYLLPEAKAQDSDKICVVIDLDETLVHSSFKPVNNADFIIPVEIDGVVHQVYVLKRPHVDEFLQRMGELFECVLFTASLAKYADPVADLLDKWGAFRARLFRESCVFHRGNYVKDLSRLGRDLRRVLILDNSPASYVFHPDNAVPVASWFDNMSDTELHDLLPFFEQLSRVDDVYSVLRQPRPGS
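System: SCP-1 catalytic domain; Reagent: Phospho 17-mer peptide substrate; Doses: one concentration, 20 µM, with 1.0% DMSO; Incubation: 45 min room-temperature reaction, 5 min colour, 30 min stabiliser; Signal: Phosphate-binding colour reagent, absorbance read at 630 nm.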
SUMO1 PPI mod = modulators of SUMO1 protein-protein interactions, primary screen, biochemical, uHTS; SUMO1 binding to a labelled peptide, TR-FRET, 1 h; inhibition, % at 20 µM; Small ubiquitin-related modifier 1 (Homo sapiens), P63165; 360,000 tested, 0.33% active; in the data active = inhibition above about 37%
STEP inh = STEP phosphatase inhibitors, primary screen, biochemical, fluorescence intensity, uHTS; Tyrosine-protein phosphatase non-receptor type 5 (Homo sapiens), P54829; recombinant STEP, OMFP fluorogenic substrate; inhibition, % at 20 µM; 360,000 tested, 0.25% active; AID 588621, 2011;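 active = inhibition at 20 µM, scaled per plate between control wells, above about 37%, limit read from the data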
Target sequence (P54829 whole entry, looked up): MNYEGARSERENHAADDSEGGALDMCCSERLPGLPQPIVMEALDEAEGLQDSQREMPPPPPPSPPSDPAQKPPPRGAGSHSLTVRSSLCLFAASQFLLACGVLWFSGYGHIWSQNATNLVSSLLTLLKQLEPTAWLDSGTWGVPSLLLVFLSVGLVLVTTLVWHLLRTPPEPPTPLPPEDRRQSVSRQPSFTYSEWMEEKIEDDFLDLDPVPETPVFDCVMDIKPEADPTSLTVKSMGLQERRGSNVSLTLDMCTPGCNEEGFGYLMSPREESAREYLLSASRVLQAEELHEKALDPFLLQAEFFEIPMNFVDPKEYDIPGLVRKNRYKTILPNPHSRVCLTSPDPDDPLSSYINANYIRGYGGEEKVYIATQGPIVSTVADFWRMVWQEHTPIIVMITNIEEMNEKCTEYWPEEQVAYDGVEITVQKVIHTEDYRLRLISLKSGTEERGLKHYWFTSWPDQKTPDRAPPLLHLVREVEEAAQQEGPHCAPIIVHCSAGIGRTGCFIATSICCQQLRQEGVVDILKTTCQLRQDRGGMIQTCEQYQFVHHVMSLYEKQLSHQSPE
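System: STEP (striatal-enriched tyrosine phosphatase) enzyme, cell-free; medium: Bis-Tris pH 6.0 buffer with DTT, detergent; dosing: 20 µM, 1% DMSO; times: reaction 20 min, ambient temperature; detection: fluorescence, 480/540 nm; read-out basis: normalized % inhibition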
DNMT1 block = human DNMT1 methyltransferase inhibitors, primary screen, biochemical, molecular beacon, fluorescence, HinP1I cleavage, uHTS. DNA (cytosine-5)-methyltransferase 1 (Homo sapiens), P26358. AID 588458, 2011. inhibition (reported as % activation of signal), % at 10 µM. 360,000 tested, 0.83% active; in the data active = inhibition above about 50%
LMPTP block = LMPTP phosphatase inhibitors, primary screen, biochemical, fluorescence intensity, uHTS | Low molecular weight phosphotyrosine protein phosphatase (Homo sapiens), P24666 | recombinant LMPTP-A, OMFP fluorogenic substrate | inhibition, % at 20 µM | 360,000 tested, 0.22% active | AID 651560, 2012;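 active = compounds that cut the enzyme signal by at least half of the control window in the single-dose screen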
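Assay system: LMPTP-A phosphatase enzyme | Input: 0.625 nM enzyme | Also added: Fluorogenic phosphatase substrate OMFP at 400 µM final | Compound dosing: One test concentration per compound, 20 µM, with 3% DMSO overall | Schedule: 50 min enzyme reaction at room temperature, protected from light | Signal: Fluorescence intensity | Benchmarks: no-enzyme and uninhibited controls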
F508del corr = F508del CFTR correction, initial screen, CFBE line, single point; CFBE cells, YFP halide quenching; stimulated with forskolin plus potentiator P3; % fluorescence drop versus neutral controls; activity (quench increase), % at 7.58 µM; 350,000 tested, 0.36% active; AID 720511, 2013;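 active = mean added fluorescence quench of at least 8% versus neutral control, with both replicates also reaching 8%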;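 note: cells transiently co-express mutant CFTR-F508del with the halide-sensitive YFP; corrector assay measuring rescue of mutant channel to the surface after 24 h compound exposure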
STEP conf = STEP phosphatase inhibitor hit confirmation, biochemical, fluorescence intensity, single concentration. shares compounds with STEP inh. recombinant STEP, OMFP fluorogenic substrate. inhibition, % at 20 µM. 520 tested, 32% active; call rule not given here
Large screens that a line does not name were inactive (follow-up assays come after a bar, where shown). An excerpt weighted towards active compounds, which were near 1.6% of everything screened.

C[C@@H]1CN([C@@H](C)CO)C(=O)c2cc(N(C)C)ccc2O[C@@H](C)CCCCO[C@@H]1CN(C)Cc1ccccc1	none (no result: Scp-1 inhibitor, SUMO1 PPI mod, STEP inh, DNMT1 block, LMPTP block)
COc1ccc(NC(=S)NCCc2ccccc2)c(C)c1	none
CC(C)CCN1C(=O)c2ccc(C(=O)Nc3ccc(O)cc3C(=O)O)cc2C1=O	none
CCS(=O)(=O)Nc1ccc2c(c1)C(=O)N(C)C[C@H](OC)[C@@H](C)CN(C(=O)C1CCC1)[C@H](C)CO2	none (no result: Scp-1 inhibitor, SUMO1 PPI mod, STEP inh, DNMT1 block, LMPTP block)
O=C(CC(=O)c1cccc([N+](=O)[O-])c1)Nc1ccccc1Cl	STEP inh 120 | STEP conf inactive
O=S(=O)(c1ccccc1)N1CCN(C(=S)NCCCN2CCOCC2)CC1	STEP inh 49 | STEP conf inactive
S=C(NCCc1ccccc1)Nc1c(Cl)cccc1Cl	STEP inh 96 | STEP conf 51
C=C(CC[C@@H](O)C(C)(C)O)[C@H]1CC[C@]2(C)[C@@H]1CCC1[C@@]3(C)CCC(=O)C(C)(C)C3CC[C@]12C (stereo partly drawn)	none
COCCn1c(SCC(=O)Nc2ccc3[nH]c(=O)[nH]c3c2)nc2ccccc2c1=O	STEP inh 38 | STEP conf inactive
COc1ccc(Cc2c(-c3ccco3)nc3c(C)cc(Br)cn23)c(C)c1	none (no result: Scp-1 inhibitor)
COc1ccc2[nH]cc(CCNC(=O)c3ccccc3Cl)c2c1	STEP inh 46 | STEP conf inactive
O=C(Nc1cccc(O)c1)C1CC(c2cccc(Br)c2)=NO1 (stereo not drawn)	STEP inh 79 | STEP conf inactive
O=C(C[C@H]1C=C[C@H](NC(=O)C2CCOCC2)[C@@H](CO)O1)Nc1nccs1	none (no result: Scp-1 inhibitor, SUMO1 PPI mod, STEP inh, DNMT1 block, LMPTP block)
S=C1NC[C@H](Cc2ccccc2)N1CC1CCN(CCCC2CCCC2)CC1	STEP inh 43 | STEP conf inactive
Cc1cccc(NC(=O)c2cc3c(=O)n4ccccc4nc3s2)c1	STEP inh 84 | STEP conf inactive
COC(=O)c1ccc(NC(=O)c2cn(-c3ccccc3)nc2-c2ccncc2)cc1	STEP inh 46 (no result: F508del corr) | STEP conf inactive
C[C@H](CO)N1C[C@H](C)[C@H](CN(C)S(=O)(=O)c2ccc(F)cc2)Oc2ncc(C#Cc3ccccc3)cc2C1=O	none (no result: Scp-1 inhibitor, SUMO1 PPI mod, STEP inh, DNMT1 block, LMPTP block)
COc1ccc(-c2cc(-c3ccccc3)c(C#N)c(S(C)=O)n2)cc1 (stereo not drawn)	none (no result: F508del corr)
Cc1ccc(-c2nc3ncccc3o2)cc1NC(=O)CC(C)C	STEP inh 85 (no result: F508del corr) | STEP conf 9.9
CC(C)CC#Cc1ccc2c(c1)O[C@@H](CN(C)C(=O)Nc1ccccc1F)[C@H](C)CN([C@H](C)CO)S2(=O)=O	none (no result: Scp-1 inhibitor, SUMO1 PPI mod, STEP inh, DNMT1 block, LMPTP block)
CCOc1ccc(C(=O)Nc2cc(C)c3c(=O)oc4ccccc4c3n2)cc1	none
C[C@@H]1CN([C@H](C)CO)C(=O)c2cc(NC(=O)CCCN(C)C)ccc2O[C@@H](C)CCCCO[C@@H]1CN(C)S(=O)(=O)c1cn(C)cn1	none (no result: Scp-1 inhibitor, SUMO1 PPI mod, STEP inh, DNMT1 block, LMPTP block)
Cc1ccc(/C=C2/SC(=Nc3ccc(F)cc3)NC2=O)s1	none
S=c1[nH]nc(-c2cccnc2)n1/N=C/c1ccc(Br)s1	STEP inh 36 (no result: F508del corr) | STEP conf 29
Cc1cc(C)c2nc(-c3ccccn3)cc(C(=O)Nc3ccc(S(=O)(=O)Nc4onc(C)c4C)cc3)c2c1	STEP inh 41, DNMT1 block 68 (no result: F508del corr) | STEP conf 72
Cc1ccc(N=C2NC(=O)/C(=C/c3cccnc3)S2)cc1C	STEP inh 45 | STEP conf inactive
Cc1sc2nc(CSC(C)C(=O)Nc3ccc(Cl)cn3)[nH]c(=O)c2c1C (stereo not drawn)	STEP inh 79 | STEP conf 60
COc1ccc(NC(=S)N(CCc2ccc(OC)c(OC)c2)Cc2ccccn2)cc1	STEP inh 48 | STEP conf inactive
Cc1ccc(/C=N/Nc2cc(C)nc(NCc3ccccc3)n2)cc1	none
CC(C)c1ccc(N2C(=O)C(Cl)=C(N3CCOCC3)C2=O)cc1	STEP inh 42 | STEP conf inactive
O=C(N/N=C/C(Cl)=C/c1ccc([N+](=O)[O-])cc1)C(=O)Nc1cccc(C(=O)O)c1	STEP inh 46 | STEP conf inactive
CC1CCN(c2c([N+](=O)[O-])c(=O)oc3ccccc23)CC1	STEP inh 53 (no result: F508del corr) | STEP conf inactive
O=C(Cc1cccnc1)N1CC(=O)N2[C@@H](CO)[C@@H](c3ccc(C#CC4CC4)cc3)[C@@H]2C1	none (no result: Scp-1 inhibitor, SUMO1 PPI mod, STEP inh, DNMT1 block, LMPTP block)
CCOc1ccc(C(=O)Nc2cc(-c3nc4ccccc4[nH]3)ccc2Cl)cc1[N+](=O)[O-]	STEP inh 54 (no result: F508del corr) | STEP conf 47
Cc1ccc(S(=O)(=O)N(C)C[C@@H]2Oc3ccc(NC(=O)C4CC4)cc3CC(=O)N([C@@H](C)CO)C[C@H]2C)cc1	none (no result: Scp-1 inhibitor, SUMO1 PPI mod, STEP inh, DNMT1 block, LMPTP block)
COc1ccc(COc2ccsc2C(=O)Nc2ccc(Cl)c(Cl)c2)cc1	STEP inh 55 (no result: F508del corr) | STEP conf inactive
O=C(C[C@H]1CC[C@H]2[C@@H](COC[C@H](O)CN2Cc2ccncc2)O1)NCc1ccncc1	none (no result: Scp-1 inhibitor, SUMO1 PPI mod, STEP inh, DNMT1 block, LMPTP block)
COCCCN(C(=S)Nc1c(C)cc(C)cc1C)C(C)c1ccccn1 (stereo not drawn)	STEP inh 46 | STEP conf 25
Cc1ccc(C(=O)N/N=C\c2ccc(OC(=O)c3cccc(F)c3)cc2)cn1	STEP inh 82, LMPTP block 62 | STEP conf inactive
O=C(NCCCn1ccnc1)C(Cc1ccccc1)N1C(=O)c2ccccc2C1=O (stereo not drawn)	STEP inh 48 (no result: F508del corr) | STEP conf 36
Cc1cccc(NC(=O)c2cnc3ccccn3c2=O)c1	none
CC(=O)OCC1=C(C(=O)O)N2C(=O)[C@@H](NC(=O)Cc3ccccc3)[C@H]2SC1	none
Cc1noc(C)c1NC(=O)Nc1ccc2c(c1)CC(=O)N([C@H](C)CO)C[C@@H](C)[C@@H](CN(C)C(=O)NC1CCCCC1)O2	none (no result: Scp-1 inhibitor, SUMO1 PPI mod, STEP inh, DNMT1 block, LMPTP block)
Cc1ccc(-c2nn(-c3ccccc3)cc2/C=C2\SC(=S)N(CC(=O)O)C2=O)cc1	none
COc1cc(C)c(NC(=O)C(=S)NCCc2ccccc2)cc1C	STEP inh 47 | STEP conf inactive
CCOC(=O)c1nn(-c2ccc(C)cc2)c(=O)cc1OCC(=O)Nc1cccc(OC)c1	none
O=[N+]([O-])c1c(Cl)cc(Cl)cc1Cl	none (no result: Scp-1 inhibitor, SUMO1 PPI mod, STEP inh, DNMT1 block, LMPTP block)
Cc1ccc(C(=O)n2c(-c3ccccc3)cnc2SCC(=O)Nc2ccccc2)cc1	STEP inh 73 (no result: F508del corr) | STEP conf inactive

Bioassay records deposited in PubChem BioAssay by several laboratories.
